# Screening results: PubChem, Johns Hopkins Ion Channel Center
# Most compounds without a hit are left out; they make up all but 3.5% or so of the library.
# MrgX1 antagonist = antagonists of human MrgX1 receptor, primary screen, HEK293 cells, Fluo-4 calcium flux | B-score at 10 µM | 310,000 compounds, 1.3% hits | BAM8-22 antagonism; stronger effect = lower value;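 active means calcium-response B-score plate-corrected more than 3 library SD below zero, starting fluorescence within 5 deviations, no agonist response on first addition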;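 further: peak minus trough fluorescence over baseline after final BAM8-22 challenge near maximal dose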
# Target sequence (Q96LB2 whole entry, looked up): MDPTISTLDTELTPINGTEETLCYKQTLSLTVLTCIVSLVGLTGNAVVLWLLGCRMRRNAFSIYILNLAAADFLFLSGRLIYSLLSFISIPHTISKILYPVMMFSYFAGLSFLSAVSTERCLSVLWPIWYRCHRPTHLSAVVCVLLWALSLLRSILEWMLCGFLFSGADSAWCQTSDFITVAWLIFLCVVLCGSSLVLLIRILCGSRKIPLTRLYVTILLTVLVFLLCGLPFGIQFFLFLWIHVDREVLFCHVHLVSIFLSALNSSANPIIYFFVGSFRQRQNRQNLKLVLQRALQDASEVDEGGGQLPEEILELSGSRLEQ
# MrgX1 agonist = agonists of human MrgX1 receptor, primary screen, HEK293 cells, Fluo-4 calcium flux; B-score at 10 µM; Mas-related G-protein coupled receptor member X1 (Homo sapiens), Q96LB2; 310,000 compounds, 0.44% hits; Fluo-4 calcium fluorescence, agonist mode; stronger effect = higher value;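 active means calcium response B-score plate-corrected fluorescence ratio at least 3 library SD, with starting fluorescence B-score inside 5 SD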
#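 Material: HEK293 cells stably expressing human MrgX1 receptor | Quantity: 15,000 cells per well | Times: Cells plated overnight, dye loaded 0.5 h 37 °C, 0.5 h room temperature | Measured by: Kinetic Fluo-4 NW fluorescence of intracellular calcium | Control set: Positive and negative controls per plate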
# MrgX1 PAM = positive allosteric modulators of MrgX1, primary screen, HEK293 cells, Fluo-4 calcium flux; Mas-related G-protein coupled receptor member X1 (Homo sapiens), Q96LB2; 310,000 compounds, 0.63% hits; FDSS; stronger effect = higher value; B-score at 10 µM;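 active means plate-corrected calcium response at least 3 library SD above typical, normal starting fluorescence, not activating the receptor alone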;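 further: compound read alongside a low EC10 to EC30 dose of BAM8-22 agonist; peak minus trough fluorescence over baseline measured at the second addition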
# RGS4 pot = RGS4 potentiators or activators, primary screen, cell-based, HEK293 M3R inducible RGS4, calcium flux; carbachol calcium flux Fluo4; stronger effect = lower value; B-score at 10 µM; 310,000 compounds, 0.92% hits; AID 463111, 2010;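 active means B-score of the integrated calcium signal more than 4 SD below the library mean, with starting fluorescence not abnormally high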;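 further: negative B-score means reduced calcium response which marks RGS4 activation or potentiation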
#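 Reagent: ECmax carbachol challenge; Test system: M3R-expressing HEK293 line, RGS4 induced by doxycycline; Schedule: overnight RGS4 induction, 30 min dye load 37 °C, 20 min compound RT; Detection: calcium dye Fluo4 fluorescence; Read-out: Agonist-evoked peak-minus-minimum fluorescence over baseline, integrated ratio, B score.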
# RGS4 inh = RGS4 inhibitors, primary screen, cell-based, HEK293 M3R inducible RGS4, calcium flux | Regulator of G-protein signaling 4 (Homo sapiens), P49798 | Fluo-4 calcium flux; stronger effect = higher value; triggered by carbachol at its EC20 | B-score at 10 µM | 310,000 compounds, 0.45% hits | AID 463165, 2010;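 active means B-score, a plate-corrected calcium signal, over three deviations above library mean, with baseline fluorescence within five deviations of library mean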;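 further: RGS4 expression induced by doxycycline in cells with stable M3 receptor; B-score is computed from the integrated fluorescence ratio over baseline after carbachol; higher B-score means a larger calcium signal and so more RGS4 inhibition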
# RGS4 activ val = reduced carbachol calcium response, RGS4-induced M3R cells, confirmation, RGS4 activator project, cell-based, HEK293 M3R/RGS4 inducible, calcium flux, duplicate | shares compounds with RGS4 pot | carbachol calcium flux Fluo4 | inhibition, % at 10 µM | 1,100 compounds, 89% hits | AID 602282, 2012;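 active means inhibition above 3 SD of the buffer control wells, cut at about 41% in these data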;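 further: signal is the integrated peak-minus-minimum Fluo4 fluorescence over baseline ratio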
# RGS4 act ctr = RGS4 activator counter-screen hit in non-induced cells; shares compounds with RGS4 pot; HEK293 M3R non-induced RGS4, Fluo4 calcium flux; after carbachol challenge at its EC90; inhibition, % at 10 µM; 1,100 compounds, 82% hits;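 active means inhibition exceeding 3 SD of buffer-only control wells, cut at about 26% in these data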;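 further: percent drop in integrated peak-minus-baseline over baseline Fluo4 ratio after carbachol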
# Numbers without * were called inactive; i = inactive; . = no result shown.
SMILES,MrgX1 antagonist,MrgX1 agonist,MrgX1 PAM,RGS4 pot,RGS4 inh,RGS4 activ val,RGS4 act ctr
COc1ccc(F)cc1S(=O)(=O)NCc1ccccc1,i,i,i,i,i,.,.
O=C(NCc1ccco1)/C(=C\C=C\c1ccccc1)NC(=O)c1ccccc1Br,i,i,i,i,i,.,.
CCN(CC1CCCN(CCc2cccc(F)c2)C1)C(=O)c1cc(C)oc1C (stereo not drawn),i,i,i,i,i,.,.
Oc1ccccc1Oc1ncc(Br)c(N2CCOCC2)n1,i,i,i,-11.1*,i,92.5*,63.8*
OCCCNc1cc(-c2ccccc2)nc2cc(-c3ccc(F)cc3)nn12,i,i,i,-8.83*,i,68.0*,42.3*
O=C(NCC1CCN(c2ccc(S(=O)(=O)N3CCOCC3)cc2)CC1)c1ccc(Cl)cc1,i,i,i,-10.8*,i,92.5*,80.8*
CCCN1CCN(CCCNC(=O)c2ccc3c(Cl)c4c(nc3c2)CCCC4)CC1,i,i,i,-8.12*,i,93.5*,62.3*
Fc1cccc(-c2cc3nc4c(c(N5CCOCC5)n3n2)CCCC4)c1,i,i,i,i,i,.,.
COc1ccccc1CCNC(=O)C(=O)NCC1CCCN1S(=O)(=O)c1ccccc1 (stereo not drawn),-4.52*,i,i,-10.9*,i,79.5*,83.8*
CCC(CC)NC(=O)COC(=O)CCC(=O)c1ccc(Cl)cc1,i,i,i,i,i,.,.
Cc1ccc(S(=O)(=O)NC(C)(C)CSc2ccccn2)cc1,i,i,i,i,i,.,.
Cc1ccc(NC(=O)CN(C)S(=O)(=O)c2cccc3nsnc23)cc1C,i,i,i,i,i,.,.
O=C(c1cc(-c2cccc(Cl)c2)nc2ccccc12)N1CCN(c2ccccn2)CC1,i,i,i,-8.38*,i,56.0*,0.0
O=C(COc1ccccc1)Nc1ccccc1N1CCN(c2ccc(F)cc2)CC1,i,i,i,-9.1*,i,61.0*,0.0
Cc1ccc(S(=O)(=O)n2c(CN3CCCC(C)C3)nc3ccccc32)cc1 (stereo not drawn),i,i,i,-10.5*,i,60.0*,83.8*
Cc1nc2sc(C(=O)c3ccccc3)c(N)c2c(C)c1C,i,i,i,i,i,.,.
COc1cc(/C=N/NC(=O)c2ccc(F)cc2)ccc1OC(=O)c1ccco1,i,i,i,i,i,.,.
CCOc1ccc2[nH]c3c(N4CCc5ccccc5C4)ncnc3c2c1,i,i,i,-8.54*,i,93.5*,71.8*
O=C(NCCCC1CCCC1)C1CCC(=O)N(Cc2ccc(Cl)cc2)C1 (stereo not drawn),i,i,i,i,i,.,.
Cc1nc(CN(C)Cc2nc(Cc3ccccc3Cl)no2)cs1,i,i,i,i,i,.,.
CC(C(=O)NCC1(c2ccccc2)CCCC1)N1CCCC1 (stereo not drawn),i,i,i,-7.92*,i,63.5*,83.8*
Cc1cc(Cl)c(S(=O)(=O)N2CCN(c3ccccn3)CC2)cc1OCC(=O)NC1CCCCC1,i,i,i,-8.01*,i,92.0*,74.8*
NCCc1c(-c2ccccc2)n(-c2ccccc2)c2ccccc12,.,.,.,i,i,.,.
